≈ marks a conversion by molar mass, not a printed value.
Tests used:
[1] = system: Trichomonas vaginalis; experiment: Antiparasitic activity against metronidazole sensitive Trichomonas vaginalis ATCC 33592 after 48 hrs by trypan blue exclusion assay; assay type: functional; conditions: ATCC 33592, 48 h
[2] = system: Trichomonas vaginalis; experiment: Potency index, ratio of metronidazole MIC to compound MIC for metronidazole resistant Trichomonas vaginalis ATCC 50143; assay type: functional
[3] = Selectivity index, ratio of IC50 for human HeLa cells to MIC for metronidazole resistant Trichomonas vaginalis ATCC 50143; assay type: toxicity, cell-based; conditions: read-out: Selectivity Index
In short: (§1)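 SI is HeLa IC50 divided by parasite MIC. HeLa cells seeded at 2 × 10⁴/well in triplicate in DMEM with 10% FCS, 24 h at 37 °C in 5% CO2. Medium then replaced with compound dilutions (0.05% DMSO controls) for 24 h. Viability by MTT read at OD540; IC50 is the concentration killing 50% of cells. MIC from 48 h trypan blue parasite killing in TYM.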

[4] = system: Trichomonas vaginalis; experiment: Antiparasitic activity against metronidazole resistant Trichomonas vaginalis ATCC 50143 after 48 hrs by trypan blue exclusion assay; assay type: functional; conditions: ATCC 50143, 48 h
In short: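 T. vaginalis trophozoites ([…]), log phase, grown in TYM with 10% FCS, vitamin mix and penicillin/streptomycin at 37 °C. Test agents from DMSO stocks serially diluted in TYM; DMSO/TYM vehicle controls. Anaerobic incubation at 37 °C with microscopic viability checks from 3 to 48 h by trypan blue exclusion. MIC is the lowest concentration killing all cells by 48 h. Repeated three times.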

[5] = Cytotoxicity against human HeLa cells after 24 hrs by MTT assay; assay type: toxicity, cell-based
In short: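 HeLa cells seeded at 2 × 10⁴ per well in DMEM with 10% FCS, in triplicate, and held 24 h at 37 °C in 5% CO₂. Exposed to compound dilutions for 24 h; controls received 0.05% DMSO. MTT in PBS pH 7.4 added, formazan dissolved in DMSO, OD540 read. IC50 taken as the concentration killing 50% of cells.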

[6] = Selectivity index, ratio of IC50 for human HeLa cells to MIC for metronidazole sensitive Trichomonas vaginalis ATCC 33592; assay type: toxicity, cell-based; conditions: read-out: Selectivity Index; in short: as §1

Cc1ncc([N+](=O)[O-])n1CC(O)CN1CCCCC1 (racemic)
MIC [1]: 23.3 µM (≈ 6.26 µg/mL)
Ratio [2]: <=12.7
selectivity ratio [3]: > 26
MIC [4]: 187 µM (≈ 50.1 µg/mL)
IC50 at 24 h [5]: > 5 mM
selectivity ratio [6]: > 217

CCN1CCN(C(=S)SCC(O)Cn2c([N+](=O)[O-])cnc2C)CC1 (racemic)
MIC [1]: 20.9 µM (≈ 7.82 µg/mL)
Ratio [2]: <=12.7
selectivity ratio [3]: > 60
MIC [4]: 83.8 µM (≈ 31.3 µg/mL)
IC50 at 24 h [5]: > 5 mM
selectivity ratio [6]: > 250

CCCCN1CCN(C(=S)SCC(O)Cn2cc([N+](=O)[O-])nc2C)CC1 (racemic)
MIC [1]: 125 µM (≈ 50.1 µg/mL)
IC50 at 24 h [5]: 4.33 mM
selectivity ratio [6]: 34

COc1ccccc1N1CCN(C(=S)SCC(O)Cn2cc([N+](=O)[O-])nc2C)CC1 (racemic)
MIC [1]: 222 µM (≈ 100 µg/mL)
selectivity ratio [3]: > 4
MIC [4]: 1110 µM (≈ 501 µg/mL)
IC50 at 24 h [5]: > 5 mM
selectivity ratio [6]: > 22

Cc1nc([N+](=O)[O-])cn1CC(O)CSC(=S)N1CCN(c2cccc(Cl)c2)CC1 (racemic)
MIC [1]: 54.9 µM (≈ 25.1 µg/mL)
selectivity ratio [3]: 3
MIC [4]: 549 µM (≈ 251 µg/mL)
IC50 at 24 h [5]: 1.74 mM
selectivity ratio [6]: 31

Cc1ncc([N+](=O)[O-])n1CC(O)CSC(=S)N1CCCCC1 (racemic)
MIC [1]: 72.7 µM (≈ 25 µg/mL)
Ratio [2]: 2.5 - 12.6
selectivity ratio [3]: 9
MIC [4]: 145 µM (≈ 50.1 µg/mL)
IC50 at 24 h [5]: 1.4 mM
selectivity ratio [6]: 19

Cc1ncc([N+](=O)[O-])n1CC(O)CN1CCCC(C)C1 (racemic)
MIC [1]: 22.2 µM (≈ 6.26 µg/mL)
Ratio [2]: <=12.7
selectivity ratio [3]: > 56
MIC [4]: 88.7 µM (≈ 25 µg/mL)
IC50 at 24 h [5]: > 5 mM
selectivity ratio [6]: > 227

Cc1ncc([N+](=O)[O-])n1CC(O)CSC(=S)N1CCCCCC1 (racemic)
MIC [1]: 34.9 µM (≈ 12.5 µg/mL)
Ratio [2]: 2.5 - 12.6
selectivity ratio [3]: 6
MIC [4]: 69.8 µM (≈ 25 µg/mL)
IC50 at 24 h [5]: 0.411 mM
selectivity ratio [6]: 11

COc1ccccc1N1CCN(C(=S)SCC(O)Cn2c([N+](=O)[O-])cnc2C)CC1 (racemic)
MIC [1]: 27.7 µM (≈ 12.5 µg/mL)
Ratio [2]: <=12.7
selectivity ratio [3]: > 90
MIC [4]: 55.4 µM (≈ 25 µg/mL)
IC50 at 24 h [5]: > 5 mM
selectivity ratio [6]: > 185

Cc1ncc([N+](=O)[O-])n1CC(O)CN1CCCC1 (racemic)
MIC [1]: 49.2 µM (≈ 12.5 µg/mL)
Ratio [2]: <=12.7
selectivity ratio [3]: > 25
MIC [4]: 197 µM (≈ 50.1 µg/mL)
IC50 at 24 h [5]: > 5 mM
selectivity ratio [6]: > 102

COc1ccccc1N1CCN(CC(O)Cn2c([N+](=O)[O-])cnc2C)CC1 (racemic)
MIC [1]: 33.3 µM (≈ 12.5 µg/mL)
Ratio [2]: <=12.7
selectivity ratio [3]: 33
MIC [4]: 133 µM (≈ 50.1 µg/mL)
IC50 at 24 h [5]: 4.39 mM
selectivity ratio [6]: 131

Cc1ncc([N+](=O)[O-])n1CC(O)CN1CCCCC1C (racemic)
MIC [1]: 55.4 µM (≈ 15.6 µg/mL)
selectivity ratio [3]: > 11
MIC [4]: 443 µM (≈ 125 µg/mL)
IC50 at 24 h [5]: > 5 mM
selectivity ratio [6]: > 90

Cc1ncc([N+](=O)[O-])n1CC(O)CSC(=S)N(C)C (racemic)
MIC [1]: 20.6 µM (≈ 6.26 µg/mL)
Ratio [2]: <=12.7
selectivity ratio [3]: > 61
MIC [4]: 82.2 µM (≈ 25 µg/mL)
IC50 at 24 h [5]: > 5 mM
selectivity ratio [6]: > 243

Cc1ncc([N+](=O)[O-])n1CC(O)CN1CCN(c2ccccc2)CC1 (racemic)
MIC [1]: 22.6 µM (≈ 7.82 µg/mL)
Ratio [2]: <=12.7
selectivity ratio [3]: > 27
MIC [4]: 181 µM (≈ 62.6 µg/mL)
IC50 at 24 h [5]: > 5 mM
selectivity ratio [6]: > 220

Cc1nc([N+](=O)[O-])cn1CC(O)CSC(=S)N1CCCC(C)C1 (racemic)
MIC [1]: 34.9 µM (≈ 12.5 µg/mL)
selectivity ratio [3]: 2
MIC [4]: 1400 µM (≈ 501 µg/mL)
IC50 at 24 h [5]: 2.7 mM
selectivity ratio [6]: 105

Cc1ncc([N+](=O)[O-])n1CC(O)CN1CCN(c2ccco2)CC1 (racemic)
MIC [1]: 21.5 µM (≈ 7.21 µg/mL)
Ratio [2]: <=12.7
selectivity ratio [3]: 20
MIC [4]: 172 µM (≈ 57.7 µg/mL)
IC50 at 24 h [5]: 3.52 mM
selectivity ratio [6]: 163

CCOC(=O)N1CCN(CC(O)Cn2c([N+](=O)[O-])cnc2C)CC1 (racemic)
MIC [1]: 22.9 µM (≈ 7.82 µg/mL)
Ratio [2]: <=12.7
selectivity ratio [3]: 40
MIC [4]: 91.6 µM (≈ 31.3 µg/mL)
IC50 at 24 h [5]: 3.67 mM
selectivity ratio [6]: 160

Cc1ncc([N+](=O)[O-])n1CC(O)CN1C(C)CCCC1C (racemic)
MIC [1]: 42.2 µM (≈ 12.5 µg/mL)
Ratio [2]: <=12.7
selectivity ratio [3]: > 59
MIC [4]: 84.5 µM (≈ 25 µg/mL)
IC50 at 24 h [5]: > 5 mM
selectivity ratio [6]: > 119

CCN(C)C(=S)SCC(O)Cn1c([N+](=O)[O-])cnc1C (stereo unspecified)
MIC [1]: 24.6 µM (≈ 7.82 µg/mL)
selectivity ratio [3]: 10
MIC [4]: 393 µM (≈ 125 µg/mL)
IC50 at 24 h [5]: 4.15 mM
selectivity ratio [6]: 169

Cc1ncc([N+](=O)[O-])n1CC(O)CN1CCCCCC1 (racemic)
MIC [1]: 22.2 µM (≈ 6.26 µg/mL)
Ratio [2]: <=12.7
selectivity ratio [3]: > 113
MIC [4]: 44.3 µM (≈ 12.5 µg/mL)
IC50 at 24 h [5]: > 5 mM
selectivity ratio [6]: > 227

Cc1ncc([N+](=O)[O-])n1CC(O)Cn1cnc([N+](=O)[O-])c1 (racemic)
MIC [1]: 26.4 µM (≈ 7.81 µg/mL)
Ratio [2]: <=12.7
selectivity ratio [3]: > 47
MIC [4]: 106 µM (≈ 31.3 µg/mL)
IC50 at 24 h [5]: > 5 mM
selectivity ratio [6]: > 192

Cc1nc([N+](=O)[O-])cn1CC(O)Cn1cncn1 (racemic)
MIC [1]: 99.2 µM (≈ 25 µg/mL)
selectivity ratio [3]: > 5
MIC [4]: 992 µM (≈ 250 µg/mL)
IC50 at 24 h [5]: > 5 mM
selectivity ratio [6]: > 50

CCN1CCN(CC(O)Cn2cc([N+](=O)[O-])nc2C)CC1 (racemic)
MIC [1]: 337 µM (≈ 100 µg/mL)
IC50 at 24 h [5]: > 5 mM
selectivity ratio [6]: > 14

Cc1nc([N+](=O)[O-])cn1CC(O)CSC(=S)N1CCN(C(=O)OC(C)(C)C)CC1 (racemic)
MIC [1]: 28.1 µM (≈ 12.5 µg/mL)
selectivity ratio [3]: > 9
MIC [4]: 562 µM (≈ 250 µg/mL)
IC50 at 24 h [5]: > 5 mM
selectivity ratio [6]: > 178

Cc1nc([N+](=O)[O-])cn1CC(O)CN1CCN(c2ccccn2)CC1 (racemic)
MIC [1]: 144 µM (≈ 50.1 µg/mL)
selectivity ratio [3]: > 3
MIC [4]: 1450 µM (≈ 501 µg/mL)
IC50 at 24 h [5]: > 5 mM
selectivity ratio [6]: > 34

CCN1CCN(C(=S)SCC(O)Cn2cc([N+](=O)[O-])nc2C)CC1 (racemic)
MIC [1]: 134 µM (≈ 50.1 µg/mL)
selectivity ratio [3]: > 3
MIC [4]: 1340 µM (≈ 501 µg/mL)
IC50 at 24 h [5]: > 5 mM
selectivity ratio [6]: > 37

Cc1nc([N+](=O)[O-])cn1CC(O)CN1CCN(c2cccc(Cl)c2Cl)CC1 (racemic)
MIC [1]: 121 µM (≈ 50 µg/mL)
selectivity ratio [3]: 3
MIC [4]: 1210 µM (≈ 500 µg/mL)
IC50 at 24 h [5]: 3.62 mM
selectivity ratio [6]: 30

CCOC(=O)N1CCN(C(=S)SCC(O)Cn2cc([N+](=O)[O-])nc2C)CC1 (racemic)
MIC [1]: 120 µM (≈ 50.1 µg/mL)
selectivity ratio [3]: 4
MIC [4]: 600 µM (≈ 250 µg/mL)
IC50 at 24 h [5]: 2.36 mM
selectivity ratio [6]: 19

Cc1nc([N+](=O)[O-])cn1CC(O)CSC(=S)N1CCN(c2cccc(Cl)c2Cl)CC1 (racemic)
MIC [1]: 25.5 µM (≈ 12.5 µg/mL)
selectivity ratio [3]: 2
MIC [4]: 510 µM (≈ 250 µg/mL)
IC50 at 24 h [5]: 0.724 mM
selectivity ratio [6]: 30

From ChEMBL document CHEMBL3875170, “2-Methyl-4/5-nitroimidazole derivatives potentiated against sexually transmitted Trichomonas: Design, synthesis, biology and 3D-QSAR study” (Eur J Med Chem, 2016)
